The experiment has as its target T1, Ectonucleotide pyrophosphatase/phosphodiesterase family member 1 (Homo sapiens, UniProt P22413).
T1 sequence (P22413 whole entry): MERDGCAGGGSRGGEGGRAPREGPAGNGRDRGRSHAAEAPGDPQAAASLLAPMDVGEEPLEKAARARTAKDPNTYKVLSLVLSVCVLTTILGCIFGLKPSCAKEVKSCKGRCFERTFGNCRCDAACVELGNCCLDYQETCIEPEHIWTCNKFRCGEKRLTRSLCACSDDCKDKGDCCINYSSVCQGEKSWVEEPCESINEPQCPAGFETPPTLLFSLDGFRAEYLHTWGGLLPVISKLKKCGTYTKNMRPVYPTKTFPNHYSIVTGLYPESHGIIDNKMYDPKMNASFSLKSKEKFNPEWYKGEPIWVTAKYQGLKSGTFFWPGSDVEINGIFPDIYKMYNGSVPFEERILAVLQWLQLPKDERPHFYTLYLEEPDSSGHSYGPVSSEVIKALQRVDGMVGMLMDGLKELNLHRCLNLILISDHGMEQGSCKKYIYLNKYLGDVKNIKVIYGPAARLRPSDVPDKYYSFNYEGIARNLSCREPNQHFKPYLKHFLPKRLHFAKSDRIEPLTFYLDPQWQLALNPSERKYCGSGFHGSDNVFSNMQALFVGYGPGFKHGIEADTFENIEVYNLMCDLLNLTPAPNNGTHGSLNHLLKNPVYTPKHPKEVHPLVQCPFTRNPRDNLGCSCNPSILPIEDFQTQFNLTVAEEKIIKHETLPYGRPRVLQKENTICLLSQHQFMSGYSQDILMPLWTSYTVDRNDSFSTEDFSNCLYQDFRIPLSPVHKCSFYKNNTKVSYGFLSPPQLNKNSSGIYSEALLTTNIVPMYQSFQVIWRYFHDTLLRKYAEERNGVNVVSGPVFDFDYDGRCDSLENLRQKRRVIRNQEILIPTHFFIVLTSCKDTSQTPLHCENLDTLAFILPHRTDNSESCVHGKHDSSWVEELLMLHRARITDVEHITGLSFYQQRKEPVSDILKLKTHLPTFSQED
Put plainly: Mixed type inhibition of human NPP1 using pNP-TMP as substrate assessed as dissociation constant for enzyme-inhibitor-substrate complex after 20 mins by Dixon and Cornish-Bowden method. The method, boiled down:
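Human NPP1 (COS-7 lysate) is tested with pNP-TMP hydrolysis at 37 °C in pH 8.5 Tris buffer, reading p-nitrophenol at […]. Substrate is 25, 50 and 100 μM, and inhibitor is 0, 25, 50 and 100 μM. Inhibition type, Ki and Ki′ (EIS complex dissociation constant) come from Dixon and Cornish–Bowden plots of three independent experiments.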

The structures appear in SMILES notation. pKi: −log10 of the molar value.

On to `Nc1ncnc2c1ncn2[C@@H]1O[C@H](CO[P@](O)(=S)OP(=O)(O)CP(=O)(O)O)[C@@H](O)[C@H]1O`, for which the pKi is 5.35.

The record behind these values is ChEMBL document CHEMBL3286381 (J Med Chem, 2014).
